Source: ChEMBL document CHEMBL2169827, “4-Oxo-1,4-dihydropyridines as selective CB₂ cannabinoid receptor ligands. Part 2: discovery of new agonists endowed with protective effect against experimental colitis” (J Med Chem, 2012)
The source made the active and inactive calls. No cut-off for these calls is given here.

Key:
Cannabinoid receptor 2 [1] = target: T1, Cannabinoid receptor 2 (Homo sapiens, UniProt P34972); assay: Displacement of [3H]-CP55940 from human recombinant CB2 receptor expressed in CHO cells membrane at 1 uM by scintillation counting; type: cell membranes
Method in brief: (§1)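 Competitive radioligand displacement with [3H]-CP-55,940 at human CB1 or CB2; single-point screen at 1 μM, specific displacement recorded.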

Cannabinoid receptor 2 [2] = target: T1, Cannabinoid receptor 2; assay: Displacement of [3H]-CP55940 from human recombinant CB2 receptor expressed in CHO cells membrane by scintillation counting; type: cell membranes
Cannabinoid receptor 1 [3] = target: T2, Cannabinoid receptor 1 (Homo sapiens, UniProt P21554); assay: Displacement of [3H]-CP55940 from human recombinant CB1 receptor expressed in CHO cells membrane at 1 uM by scintillation counting; type: cell membranes; method in brief: as §1
Homo sapiens = species on record: Homo sapiens; assay: Selectivity index, ratio of Ki for human recombinant CB1 receptor to KI for human recombinant CB2 receptor
Method in brief: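 Ki at hCB1 and hCB2 from [3H]-CP-55,940 competitive displacement; ratio CB1 Ki/CB2 Ki. Ki at CB1 determined only when 1 μM screen gave >60% displacement.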

Cannabinoid receptor 2 [4] = target: T1, Cannabinoid receptor 2; assay: Agonist activity at human recombinant CB2 receptor expressed in CHO cells membrane by [35S]-GTPgammaS assay; type: functional, cell membranes
Cannabinoid receptor 1 [5] = target: T2, Cannabinoid receptor 1; assay: Displacement of [3H]-CP55940 from human recombinant CB1 receptor expressed in CHO cells membrane by scintillation counting; type: cell membranes
Mus musculus [6] = assay: Anticolitis activity in TNBS-induced C57Bl6 mouse experimental colitis model assessed as reduction colitis macroscopic scores at 10 mg/kg, ip qd dosed 3 days before colitis induction; type: functional; set-up: scale not given: the % may be the effect or the level left; conditions: route intraperitoneal
Method in brief: (§2)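 TNBS colitis in mice; test agent given ip once daily at 10 mg/kg; mice killed three days after TNBS and colon inflammation parameters assessed; 10 mice per group, mean ± SEM, compared with TNBS plus vehicle.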

[7] = Stability in human liver microsomes assessed as compound remaining at 1 uM incubated for 60 mins; type: ADME, Microsome; conditions: read-out: Stability
Method in brief: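 Incubation at 1 μM with human liver microsomes (0.3 mg/mL), 0 and 60 min; percent parent remaining at 60 min.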

[8] = Fraction unbound in human plasma at 37 degC by equilibrium dialysis method; type: ADME, cell-free
Method in brief: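 Plasma protein binding by equilibrium dialysis at 37 °C; free fraction reported.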

Mus musculus [9] = assay: Anticolitis activity in TNBS-induced C57Bl6 mouse experimental colitis model assessed as MPO activity at 10 mg/kg, ip qd dosed 3 days before colitis induction (reference value: 73.7%) score); type: functional; conditions: route intraperitoneal; method in brief: as §2
Mus musculus [10] = assay: Effect on TNFalpha mRNA expression in TNBS-induced C57Bl6 mouse experimental colitis model at 10 mg/kg, ip qd dosed 3 days before colitis induction by real-time PCR method; type: functional, organism-based; set-up: dose 10 mg/kg; method in brief: as §2
Mus musculus [11] = assay: Effect on IL-1beta mRNA expression in TNBS-induced C57Bl6 mouse experimental colitis model at 10 mg/kg, ip qd dosed 3 days before colitis induction by real-time PCR method; type: functional, organism-based; set-up: dose 10 mg/kg; method in brief: as §2
Mus musculus [12] = assay: Anticolitis activity in TNBS-induced C57Bl6 mouse experimental colitis model assessed as reduction colitis histological scores at 10 mg/kg, ip qd dosed 3 days before colitis induction (reference value: 4.9 score); type: functional; conditions: route intraperitoneal; method in brief: as §2
[13] = target: MDR1 (ABCB1, P-glycoprotein) (Homo sapiens, UniProt P08183); assay: Inhibition of MDR1 expressed in MDCK2 cells at 10 uM by calcein AM accumulation assay; type: cell-based, MDCK-II; conditions: dog, MDCK2 cells expressing MDR1, probe calcein AM
Method in brief: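 P-gp interaction tested in MDR1-MDCKII cells via cellular uptake of calcein AM.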

[14] = Permeability from apical to basolateral side in human Caco2 cells at 10 uM incubated for 60 mins; type: ADME, cell-based; conditions: Caco-2, read-out: permeability
Method in brief: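 Caco-2 permeability: compound at 10 μM, samples at 0 and 60 min.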

[15] = Intrinsic clearance in mouse liver microsomes at 1 uM; type: ADME, Microsome; conditions: read-out: CLH

T2 sequence (P21554 whole entry): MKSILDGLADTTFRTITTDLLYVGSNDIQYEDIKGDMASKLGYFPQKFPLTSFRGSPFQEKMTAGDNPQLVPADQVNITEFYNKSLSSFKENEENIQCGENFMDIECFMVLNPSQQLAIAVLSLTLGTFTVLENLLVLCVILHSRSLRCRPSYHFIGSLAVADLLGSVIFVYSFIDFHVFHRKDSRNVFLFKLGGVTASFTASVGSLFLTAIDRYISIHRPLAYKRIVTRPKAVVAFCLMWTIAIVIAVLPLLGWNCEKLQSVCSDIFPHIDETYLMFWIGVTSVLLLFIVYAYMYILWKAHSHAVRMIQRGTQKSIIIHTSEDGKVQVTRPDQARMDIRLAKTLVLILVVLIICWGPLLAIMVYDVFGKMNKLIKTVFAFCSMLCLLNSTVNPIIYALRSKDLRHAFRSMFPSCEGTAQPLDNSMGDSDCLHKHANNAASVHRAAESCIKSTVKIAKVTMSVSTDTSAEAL
T1 sequence (P34972 whole entry): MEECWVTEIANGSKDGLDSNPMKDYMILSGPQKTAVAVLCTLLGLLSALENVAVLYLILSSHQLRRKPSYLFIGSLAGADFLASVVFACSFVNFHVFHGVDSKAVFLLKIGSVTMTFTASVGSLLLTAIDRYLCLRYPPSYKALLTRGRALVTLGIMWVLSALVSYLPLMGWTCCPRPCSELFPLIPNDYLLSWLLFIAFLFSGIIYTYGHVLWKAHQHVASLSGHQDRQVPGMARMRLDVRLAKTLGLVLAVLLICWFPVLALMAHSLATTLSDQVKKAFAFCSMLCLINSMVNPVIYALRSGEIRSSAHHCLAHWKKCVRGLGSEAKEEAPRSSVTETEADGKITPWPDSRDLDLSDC
Sequence of MDR1 (ABCB1, P-glycoprotein) (P08183 whole entry): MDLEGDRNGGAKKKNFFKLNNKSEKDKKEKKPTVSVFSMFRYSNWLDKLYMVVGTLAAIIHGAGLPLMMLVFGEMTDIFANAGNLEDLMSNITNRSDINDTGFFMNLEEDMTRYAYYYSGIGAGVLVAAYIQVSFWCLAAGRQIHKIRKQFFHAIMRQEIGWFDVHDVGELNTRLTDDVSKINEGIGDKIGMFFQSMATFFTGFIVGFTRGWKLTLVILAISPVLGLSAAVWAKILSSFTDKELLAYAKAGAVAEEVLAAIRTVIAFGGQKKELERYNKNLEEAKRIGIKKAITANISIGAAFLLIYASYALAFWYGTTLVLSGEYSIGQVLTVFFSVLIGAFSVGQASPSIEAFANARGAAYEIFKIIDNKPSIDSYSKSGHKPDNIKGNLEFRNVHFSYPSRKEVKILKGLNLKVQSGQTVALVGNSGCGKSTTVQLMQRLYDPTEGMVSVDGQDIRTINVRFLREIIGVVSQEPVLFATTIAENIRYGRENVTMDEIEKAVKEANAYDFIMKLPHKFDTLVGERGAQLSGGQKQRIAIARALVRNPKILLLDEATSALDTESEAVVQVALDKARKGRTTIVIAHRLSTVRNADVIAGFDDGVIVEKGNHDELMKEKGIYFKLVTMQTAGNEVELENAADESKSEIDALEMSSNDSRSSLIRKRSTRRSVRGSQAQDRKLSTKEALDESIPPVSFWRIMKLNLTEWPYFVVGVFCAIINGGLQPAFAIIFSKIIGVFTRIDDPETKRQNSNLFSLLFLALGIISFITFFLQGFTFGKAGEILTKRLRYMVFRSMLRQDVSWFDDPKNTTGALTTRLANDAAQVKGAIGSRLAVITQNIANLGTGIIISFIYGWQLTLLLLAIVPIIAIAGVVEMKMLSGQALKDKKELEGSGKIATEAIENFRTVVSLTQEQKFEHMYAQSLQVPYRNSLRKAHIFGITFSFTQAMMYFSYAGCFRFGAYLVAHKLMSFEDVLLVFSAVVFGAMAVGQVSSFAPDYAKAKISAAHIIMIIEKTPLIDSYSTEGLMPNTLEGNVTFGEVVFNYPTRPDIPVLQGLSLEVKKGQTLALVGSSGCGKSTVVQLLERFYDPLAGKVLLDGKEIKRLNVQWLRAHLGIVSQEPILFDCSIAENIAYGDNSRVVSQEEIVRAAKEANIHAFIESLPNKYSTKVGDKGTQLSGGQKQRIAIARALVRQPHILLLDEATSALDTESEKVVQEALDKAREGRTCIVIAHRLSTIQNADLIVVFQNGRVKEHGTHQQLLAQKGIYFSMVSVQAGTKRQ

Row | Compound | Activity (Cannabinoid receptor 2 [1]) [%] | Ki (Cannabinoid receptor 2 [2]) [nM] | Activity (Cannabinoid receptor 1 [3]) [%] | EC50 (Cannabinoid receptor 2 [4]) [nM] | Ki (Cannabinoid receptor 1 [5]) [nM] | Activity (Mus musculus [6]) [%] | further results
1 | CCCCCn1cc(C(=O)NCC2CC2)c(=O)cc1C | > 60 | > 1000 | > 60 | – | – | – | –
2 | Cc1cc(=O)c(C(=O)NC23CC4CC(CC(C4)C2)C3)cn1CCCC(F)(F)F | > 60 | 0.28 | > 60 | 17.3 | > 1000 | 65.1 | Ratio Ki (Homo sapiens): > 3570
3 | COCCCn1cc(C(=O)NC23CC4CC(CC(C4)C2)C3)c(=O)cc1C | > 60 | > 1000 | > 60 | – | – | – | –
4 | CCCCCn1cc(C(=O)NC23CC4CC(CC(C4)C2)C3)c(=O)c(-c2ccncc2)c1C | > 60 | 36.5 | > 60 | 114 | > 1000 | 61.4 | Ratio Ki (Homo sapiens): > 10; remaining at 1 h, 1 µM [7]: 1%; fraction unbound [8]: 0.07; Activity (Mus musculus [9]): 34.1%; Activity (Mus musculus [10]): inactive; Activity (Mus musculus [11]): inactive; Activity (Mus musculus [12]): 3.1; inhibition at 10 µM [13]: 33.7%; Papp A→B at 1 h, 10 µM [14]: 49.9 ×10⁻⁶ cm/s; microsomal CLint at 1 µM [15]: > 200 µL/min/mg
5 | CCCCCn1cc(C(=O)NC23CC4CC(CC(C4)C2)C3)c(=O)c(-c2cccc(C#N)c2)c1C | > 60 | > 1000 | > 60 | – | – | – | –
6 | CCCCCn1cc(C(=O)NC23CC4CC(CC(C4)C2)C3)c(=O)cc1C(C)(C)C | – | – | – | – | – | 19.3 | remaining at 1 h, 1 µM [7]: 1%; fraction unbound [8]: 0.01; inhibition at 10 µM [13]: 94.5%; Papp A→B at 1 h, 10 µM [14]: 9.8 ×10⁻⁶ cm/s; microsomal CLint at 1 µM [15]: > 200 µL/min/mg
7 | Cc1cc(=O)c(C(=O)NC23CC4CC(CC(C4)C2)C3)cn1CCC1CCOCC1 | > 60 | 196 | > 60 | – | – | – | –
8 | CCCCCn1cc(C(=O)NCC23CC4CC(CC(C4)C2)C3)c(=O)cc1C | > 60 | 15.2 | > 60 | 53.1 | > 1000 | 55.9 | Ratio Ki (Homo sapiens): > 10
9 | COC(Cn1cc(C(=O)NC23CC4CC(CC(C4)C2)C3)c(=O)cc1C)OC | > 60 | > 1000 | > 60 | – | – | – | –
10 | CCCCCn1cc(C(=O)NCC23CC4CC(CC(C4)C2)C3)c(=O)cc1C(C)(C)C | > 60 | 10.2 | > 60 | 49.2 | > 1000 | 62.2 | –
11 | Cc1cc(=O)c(C(=O)NC23CC4CC(CC(C4)C2)C3)cn1CC1OCCO1 | > 60 | > 1000 | > 60 | – | – | – | –
12 | CCCCCn1cc(C(=O)NN2CCCCC2)c(=O)cc1C | > 60 | > 1000 | > 60 | – | – | – | –
13 | CCCCCn1cc(C(=O)NC(C)C)c(=O)cc1C | > 60 | > 1000 | > 60 | – | – | – | –
14 | Cc1cc(=O)c(C(=O)NC23CC4CC(CC(C4)C2)C3)cn1CC1CCOCC1 | > 60 | 24.1 | > 60 | 47.4 | > 1000 | 66.3 | Ratio Ki (Homo sapiens): > 10
15 | CCCCCn1cc(C(=O)NC23CC4CC(CC(C4)C2)C3)c(=O)c(I)c1C | > 60 | 20.8 | > 60 | 11.9 | 193 | – | –
16 | CCCCCn1cc(C(=O)NC23CC4CC(CC(C4)C2)C3)c(=O)c(-c2ccc(CC)cc2)c1C | > 60 | 54.3 | > 60 | 39.9 | > 1000 | – | –
17 | CCCCCn1cc(C(=O)Nc2ccccc2)c(=O)cc1C | > 60 | > 1000 | > 60 | – | – | – | –
18 | CCCCCn1cc(C(=O)NC23CC4CC(CC(C4)C2)C3)c(=O)c(C2CC2)c1C | > 60 | 13.4 | > 60 | 88.5 | 105 | – | –
19 | CCCCCn1cc(C(=O)NC(C)C23CC4CC(CC(C4)C2)C3)c(=O)cc1C(C)(C)C (racemic) | > 60 | 9 | > 60 | 47.1 | 548 | 60 | –
20 | CCCCCn1cc(C(=O)NC23CC4CC(CC(C4)C2)C3)c(=O)c(-c2cccc(C(C)=O)c2)c1C | > 60 | > 1000 | > 60 | – | – | – | –
21 | CCCCCn1cc(C(=O)NC2CCCCC2)c(=O)cc1C | > 60 | 24.4 | > 60 | 49.9 | > 1000 | 74.9 | Ratio Ki (Homo sapiens): > 10
22 | C/C=C\n1cc(C(=O)NC23CC4CC(CC(C4)C2)C3)c(=O)cc1C | > 60 | > 1000 | > 60 | – | – | – | –
23 | CCCCCn1cc(C(=O)NC(C)C23CC4CC(CC(C4)C2)C3)c(=O)cc1C (racemic) | > 60 | 6.4 | > 60 | 84.2 | > 1000 | 74.9 | Ratio Ki (Homo sapiens): > 10
24 | CCCCCn1cc(C(=O)NC2C3CC4CC(C3)CC2C4)c(=O)cc1C(C)(C)C (stereo unspecified) | > 60 | 9.6 | > 60 | 452 | 562 | 51.5 | –
25 | CCCCCn1cc(C(=O)Nc2ccccc2)c(=O)cc1C(C)(C)C | > 60 | 9.2 | > 60 | 8.3 | 87.9 | – | –
26 | CCCCCn1cc(C(=O)NC23CC4CC(CC(C4)C2)C3)c(=O)c(-c2ccc(C)cc2)c1C | > 60 | > 1000 | > 60 | – | – | – | –
27 | CCCCCn1cc(C(=O)NC2C3CC4CC(C3)CC2C4)c(=O)cc1C (stereo unspecified) | > 60 | 0.26 | > 60 | 38.4 | > 1000 | 74.9 | Ratio Ki (Homo sapiens): > 3850
28 | CCCCCn1cc(C(=O)NC23CC4CC(CC(C4)C2)C3)c(=O)c(-c2ccccc2)c1C | > 60 | 189 | > 60 | – | – | – | –
29 | CCCCCn1cc(C(=O)NCC2CC2)c(=O)cc1C(C)(C)C | > 60 | 14.1 | > 60 | 27.8 | 176 | 74.9 | Ratio Ki (Homo sapiens): > 10
30 | Cc1cc(=O)c(C(=O)NC23CC4CC(CC(C4)C2)C3)cn1CCC1OCCO1 | > 60 | > 1000 | > 60 | – | – | – | –
